This note sets out measurements from ChEMBL document CHEMBL1147035, “Synthesis and in vitro evaluation of targeted tetracycline derivatives: effects on inhibition of matrix metalloproteinases” (Bioorg Med Chem, 2007).

In test [1] the target is Neutrophil collagenase (Homo sapiens, UniProt P22894). The experiment in a line: Inhibition of human MMP8. The procedure, abridged: (§1)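 Human pro-enzymes activated with 2 mM APMA at 37 °C (MMP-2 30 min; MMP-3, MMP-8 1 h), then preincubated 30 min at 37 °C with inhibitor diluted from 10^-3 to 10^-6 M. Substrates: Mca-RPKPYA-Nva-WMK(Dnp)-NH2 for MMP-3; Dnp-Pro-Cha-Gly-Cys(ME)-His-Ala-Lys(Nma)-NH2 for MMP-2 and MMP-8. Incubated 6 h at 37 °C; fluorescence read at ex 340/em 440 nm. Triplicates; IC50 from 3 central linear points.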

Test [2] has as its system SW1353. Briefly: Inhibition of IL-1-beta-induced MMP13 production in human SW1353 cells at 50 uM. The format is functional, cell-based. The procedure, abridged: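 SW-1353 human chondrosarcoma cells grown to confluence in Ham's F12 with 10% FBS, then serum-free medium with 0.1% BSA for 24 h. Cells pretreated 30 min with DMSO vehicle or compound (6×10^-6 to 5×10^-5 M), then stimulated with rmIL-1β 10 ng/mL for 24 h. Total secreted MMP-13 (pro plus mature) in medium measured by ELISA.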

The target of test [3] is Collagenase 3 (Homo sapiens, UniProt P45452). Briefly: Inhibition of human MMP13. The procedure, abridged:
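Human pro-MMP-13 (2 µg/mL in developing buffer) activated with 2 mM APMA for 1 h at 37 °C, then stopped on ice. Enzyme preincubated 30 min at 37 °C with compound (serial 1/10 dilutions from DMSO stocks), then incubated 6 h at 37 °C with fluorogenic substrate Dnp-Pro-Cha-Gly-Cys(ME)-His-Ala-Lys(Nma)-NH2. Fluorescence read at ex 340/em 440 nm, in triplicate. IC50 from 3 points in the linear range of % control fluorescence.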

The target of test [4] is Stromelysin-1 (Homo sapiens, UniProt P08254). The experiment in a line: Inhibition of human MMP3. The procedure, abridged:
as §1

Test [5] has as its target 72 kDa type IV collagenase (Homo sapiens, UniProt P08253). Briefly: Inhibition of human MMP2. The procedure, abridged: as §1
Test [6] is filed under the species Oryctolagus cuniculus. The experiment in a line: (§2) Reduction of IL1-beta plus […]-induced proteoglycan degradation in rabbit articular cartilage at 200 uM relative to control. The format is functional. The method, boiled down: (§3)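 Rabbit articular cartilage fragments were prelabelled with 35SO4 and washed. They were then cultured 24 h with 1 ng/mL rmIL-1β, with or without compound, and moved to 5×10^-4 M APMA for another 24 h. Fragments were digested with papain, and the % radioactivity released to the medium was counted. Means ± sem, n = 8/group; ANOVA with Dunnett's test.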

The species entered for test [7] is Oryctolagus cuniculus. The experiment in a line: (§4) Inhibition of IL1-beta plus […]-induced proteoglycan degradation in rabbit articular cartilage at 100 uM relative to control. Format: functional. The procedure, abridged: (§5)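 Rabbit articular cartilage fragments prelabeled with 35SO4 and washed. Incubated 24 h with or without 1 ng/mL rmIL-1β, with or without compound. Fragments then moved to 5×10^-4 M APMA for 24 h and digested in papain. Radioactivity counted by liquid scintillation. Degradation = media cpm/(media + tissue cpm) ×100. Means ± sem, n = 8/group.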

A short description of test [8]: Inhibition of IL-1-beta-induced collagen degradation in rabbit articular cartilage at 100 uM in presence of plasmin relative to control. Format: functional, Oryctolagus cuniculus. Also on record: scale not given: the % may be the effect or the level left. The method, boiled down:
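Non-radiolabeled rabbit articular cartilage fragments cultured 48 h with or without 10 ng/mL IL-1β plus 0.1 U/mL EACA- and Lys-free plasmin, with or without compound. Media and tissue hydrolyzed in 6 M HCl at 110 °C for 12 h. Hydroxyproline measured colorimetrically; degradation = media OH-Pro/(media + tissue OH-Pro) ×100. Means ± sem, n = 8/group; ANOVA with Dunnett's test.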

Test [9] is described as follows: as §4. The format is functional, Oryctolagus cuniculus. Also on record: scale not given: the % may be the effect or the level left. The method, boiled down: as §5
Test [10] in a line: as §2. The format is functional, Oryctolagus cuniculus. The arrangement: scale not given: the % may be the effect or the level left. The procedure, abridged:
as §3

Active and inactive are the calls of the source. The rule behind the calls is not given here.

In general, IC50 refers to the point on the concentration scale where inhibition reaches its midpoint.

Sequence of Stromelysin-1 (P08254 whole entry): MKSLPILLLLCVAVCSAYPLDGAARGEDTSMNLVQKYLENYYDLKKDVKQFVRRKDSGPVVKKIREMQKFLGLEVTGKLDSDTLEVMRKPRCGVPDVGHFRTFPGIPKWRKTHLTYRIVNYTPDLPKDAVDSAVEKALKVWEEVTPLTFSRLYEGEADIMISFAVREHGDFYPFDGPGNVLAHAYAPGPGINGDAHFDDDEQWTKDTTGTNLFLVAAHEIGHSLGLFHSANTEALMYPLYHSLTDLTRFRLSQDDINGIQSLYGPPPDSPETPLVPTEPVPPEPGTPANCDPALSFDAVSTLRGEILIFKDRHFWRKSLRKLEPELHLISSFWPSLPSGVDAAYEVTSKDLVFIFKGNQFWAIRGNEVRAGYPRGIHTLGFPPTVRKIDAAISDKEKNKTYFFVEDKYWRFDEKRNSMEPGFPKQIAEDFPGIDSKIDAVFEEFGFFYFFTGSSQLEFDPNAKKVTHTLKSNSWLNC
Sequence of Neutrophil collagenase (P22894 whole entry): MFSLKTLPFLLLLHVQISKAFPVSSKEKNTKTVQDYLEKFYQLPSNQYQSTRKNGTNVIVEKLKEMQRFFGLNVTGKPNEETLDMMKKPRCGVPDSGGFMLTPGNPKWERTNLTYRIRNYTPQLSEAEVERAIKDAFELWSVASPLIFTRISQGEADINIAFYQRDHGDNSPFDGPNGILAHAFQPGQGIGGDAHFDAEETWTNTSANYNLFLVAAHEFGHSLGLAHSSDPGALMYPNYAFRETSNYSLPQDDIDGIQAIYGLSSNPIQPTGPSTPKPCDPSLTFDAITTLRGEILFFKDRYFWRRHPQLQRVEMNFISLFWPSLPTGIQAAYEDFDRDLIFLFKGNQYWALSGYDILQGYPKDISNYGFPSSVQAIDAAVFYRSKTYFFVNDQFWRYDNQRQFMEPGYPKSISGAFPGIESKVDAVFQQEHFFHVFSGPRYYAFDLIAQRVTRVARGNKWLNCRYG
Sequence of 72 kDa type IV collagenase (P08253 whole entry, the tested form may be a part): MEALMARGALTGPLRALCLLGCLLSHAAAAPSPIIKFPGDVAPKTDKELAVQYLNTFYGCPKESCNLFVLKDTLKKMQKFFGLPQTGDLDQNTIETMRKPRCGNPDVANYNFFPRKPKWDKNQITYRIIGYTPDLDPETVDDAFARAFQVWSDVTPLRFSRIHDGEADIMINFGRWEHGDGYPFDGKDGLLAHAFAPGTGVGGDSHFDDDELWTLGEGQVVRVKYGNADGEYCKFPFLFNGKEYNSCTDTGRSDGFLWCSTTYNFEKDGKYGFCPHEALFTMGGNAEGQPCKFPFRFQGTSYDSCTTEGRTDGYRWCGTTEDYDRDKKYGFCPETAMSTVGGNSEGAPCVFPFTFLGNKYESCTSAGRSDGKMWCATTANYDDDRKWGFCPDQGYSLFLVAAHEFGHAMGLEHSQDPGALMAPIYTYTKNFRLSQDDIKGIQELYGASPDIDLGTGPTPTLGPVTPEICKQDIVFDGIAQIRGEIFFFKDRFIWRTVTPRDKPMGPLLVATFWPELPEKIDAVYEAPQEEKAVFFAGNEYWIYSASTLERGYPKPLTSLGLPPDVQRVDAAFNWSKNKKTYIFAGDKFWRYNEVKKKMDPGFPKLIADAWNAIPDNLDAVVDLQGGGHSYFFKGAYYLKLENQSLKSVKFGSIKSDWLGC

Take `C[C@@]1(O)c2cccc(O)c2C(=O)C2=C(O)[C@]3(O)C(=O)C(C(N)=O)=C(O)[C@@H]([N+](C)(C)C)C3CC21` (stereo partly specified): the IC50 in [1] came out at 110 µM; in [3], 120 µM; in [4] it was 150 µM; in test [5], 140 µM. Besides, the outcome in test [2] and in [6] was inactive.

With `C[C@H]1c2cccc(O)c2C(=O)C2=C(O)[C@]3(O)C(=O)C(C(N)=O)=C(O)[C@@H]([N+](C)(C)C)C3[C@H](O)C21.[I-]` (stereo partly specified), the outcome in test [7] and in test [2] was inactive. The 50% inhibitory concentration (IC50) in test [1] worked out at 11 µM; in [3] it was 4.9 µM; in test [4] it was 81 µM; in test [5], 7.7 µM. For the same molecule, the Activity in [8] was 66%.

In the case of `C[C@H]1c2cccc(O)c2C(=O)C2=C(O)[C@]3(O)C(=O)C(C(N)=O)=C(O)[C@@H](N(C)C)[C@@H]3C(O)[C@@H]21.O` (single isomer, unassigned) [DOXYCYCLINE], the Activity was 8% in test [9] and 89% in [8]. Moreover, the IC50 stood at 31 µM in test [1], 40 µM in test [3], 25 µM in test [4] and 24 µM in test [5]. The outcome in test [2] was Active.

As to `CN(C)[C@@H]1C(O)=C(C(N)=O)C(=O)[C@@]2(O)C(O)=C3C(=O)c4c(O)cccc4[C@@](C)(O)[C@H]3C[C@@H]12` [TETRACYCLINE], the 50% inhibitory concentration (IC50) was determined as 180 µM in test [1], 180 µM in test [3], 140 µM in test [4] and 220 µM in [5]. The result in [2] was Active. Besides, the Activity in test [10] is 29%.
